T cruzi repl = blocks replication of Trypanosoma cruzi; T. cruzi beta-gal in NIH3T3, luminescence, 90 h; inhibition, % (test concentration not listed); 300,000 tested, 1.4% active;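 active means mean inhibition across valid replicates above about 55%, limit read from the data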;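 further: signal also drops with host cell toxicity which is not excluded here; 0% = plate median of DMSO wells and 100% = zero luminescence signal; higher percent means less beta-gal luminescence so fewer parasites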
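System: NIH/3T3 fibroblasts plus reporter T. cruzi. Medium: DMEM plus 2% FBS. Probe or stimulus: 5000 reporter trypomastigotes per well. Compound: single 50 nL compound addition per well in DMSO. Incubation: co-culture of at least 90 h after 3 h attachment. Detection: GalScreen β-gal luminescence, detergent lysis, 60 min. Evaluation: parasite load inhibition, %.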
N-glyco inh = N-linked glycosylation inhibition. D54 ERlucT glycosylation luciferase reporter, 24 h; percent of 100 nM tunicamycin response. reporter increase, % at 12.5 µM. 360,000 tested, 0.23% active. AID 588692;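 active means mean luciferase reporter signal, scaled so untreated is 0 and the glycosylation-blocking control 100, at or above a set limit in every replicate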;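 further: luciferase carries N-glycosylation sites so blocking glycosylation raises the light; 0% = median of neutral control wells and 100% = median of 100 nM tunicamycin wells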
PvdQ inh = blocks Pseudomonas aeruginosa PvdQ acylase activity; purified PvdQ acylase, fluorescence plate reader; inhibition, % at 10 µM; 340,000 tested, 0.063% active; in the data active means inhibition above about 30%, passing the limit was not always enough;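 further: 0% = vehicle neutral wells and 100% = reference inhibitor wells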
CaV13 ICDI inh = Primary screen for inhibitors of IQ motif and Ca2+-dependent inactivation inhibitor domain binding in CACNA1D, Förster resonance energy transfer in living cells, …; HEK cells, CFP/YFP FRET ICDI-IQ, plate reader, 10 min; percent FRET-ratio fall versus neutral wells; inhibition, % at 12.3 µM; 340,000 tested, 0.098% active;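 active means mean replicate inhibition of at least 30% and at least 1% of replicates passing that level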;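 further: 0% = median of the neutral control wells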
HSF1 activator = increases HSF-1 driven luciferase reporter signal; 300,000 tested, 1.7% active; NIH3T3-HGL HSF-1 luciferase reporter, MG132, 8 h; 100% = twice DMSO control signal; activation, % at 9 µM;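 active means mean replicate activation of at least 50% with a set share of replicates each reaching 50%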;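 further: 0% = median of the neutral control wells and 100% = twice that signal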
PfHsp90 yeast 2 = growth inhibition of yeast expressing Plasmodium Hsp90; AID 504621; inhibition, % at 9.4 µM; 310,000 tested, 0.32% active; S. cerevisiae expressing PfHsp90, BacTiter-Glo ATP, 48 h; yeast lacking PDR1 and PDR3 efflux regulators;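 active means every replicate shows inhibition above about 80%, whatever the replicate mean, limit read from the data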;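 further: 0% = DMSO neutral controls and 100% = 20 µM radicicol positive controls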
Starred values were filed as active, the others as inactive; ? = inconclusive; nt = not tested or not shown. Hits are enriched below; roughly 3% of the tested compounds scored in any of these assays.

SMILES | T cruzi repl | N-glyco inh | PvdQ inh | CaV13 ICDI inh | HSF1 activator | PfHsp90 yeast 2
CN(C)CCCN(C(=O)c1ccco1)c1nc2ccc(F)cc2s1 | 47.8 | 1.4 | -7.9 | -3.6 | nt | -9.8
COc1ccc(-c2cc(-c3ccccc3O)[nH]n2)cc1 | -9.8 | -8.2 | 5.0 | nt | 85.1* | 25.4
O=C(C[C@H]1C(=O)N(Cc2ccccc2)C[C@@H]1Cc1ccccc1)Nc1ccc(Br)cc1 | nt | -3.5 | nt | -5.8 | nt | nt
COc1ccc(/C=C/C(=O)c2cc(F)ccc2OC(=O)c2ccccc2OC)cc1OC | 45.6 | 10.9 | -1.8 | -6.0 | 69.2* | -27.1
COc1ccc(C2CC(=O)c3c(C)nc(N4CCN(Cc5ccccc5)CC4)nc3C2)cc1OC (centres undefined) | 54.8* | -7.0 | 4.6 | -5.8 | 9.9 | -15.8
O=C(NCCO)c1ccc(-c2ccc3nncn3c2)cc1 | nt | 0.4 | nt | -4.7 | nt | nt
O=C(NCCc1c[nH]c2ccccc12)/C(=C\c1ccco1)NC(=O)c1ccco1 | -10.1 | 1.0 | -3.1 | -2.2 | 8.1 | 13.9
O=C(COc1ccccc1Br)Nc1ccc2c(c1)OCCCO2 | 3.4 | -6.8 | -1.7 | -4.4 | 57.2* | -10.8
COCCN1C[C@@H](CO)O[C@@H](n2cnc3c(NC4CCC4)ncnc32)C1 | nt | 1.3 | nt | -6.0 | nt | nt
Cc1onc(-c2ccccc2)c1C(=O)NCC1CCN(C(=O)C(=O)c2cccs2)CC1 | nt | nt | nt | -11.5 | nt | nt
NC(Cc1ccc(C(F)(F)F)cc1)c1csc(NC(=O)NCCc2ccccc2)n1 (centres undefined) | nt | -15.1 | nt | -5.3 | nt | nt
O=C1C=CC(O)C2(CO)OC12 (centres undefined) | nt | 16.0 | nt | -6.0 | nt | nt
COC(=O)c1ccc(OC)c(CN2CCCN(Cc3cc(C)ccc3C)S2(=O)=O)c1 | 68.6* | -4.7 | -10.6 | -19.4 | 0.2 | -1.5
Fc1ccc(Sc2ccccc2CNC2=NCCN2)cc1 | 62.8* | -7.7 | -9.2 | -4.8 | 55.3* | 24.5
Cc1cccc(N2C(=O)CSC2c2cccnc2)c1 (centres undefined) | -4.4 | 1.0 | 1.8 | -4.4 | 0.8 | 0.5
O=C(c1ccccc1)c1ccc(OCCCN2CCCC2)cc1 | 54.7* | -2.9 | 4.4 | -5.8 | 3.0 | 16.4
COc1ccc(C(=O)Cn2nc(CNc3ccc(Br)cc3)[n+]3c2CCCCC3)cc1 | 59.1* | 0.7 | -18.8 | -5.7 | -1.9 | -31.8
CCSc1nc(-c2ccccc2)c(C#N)c(=O)[nH]1 | -9.4 | -1.2 | -2.9 | -5.8 | -3.3 | 1.1
CCOc1ncccc1C(=O)N1CCN(c2cccc(C)c2C)CC1 | -52.2 | 17.6 | 6.0 | 11.6 | -22.7 | 9.3
C[C@@H]1CN([C@H](C)CO)C(=O)c2c(c3ccccc3n2C)-c2ccccc2CO[C@@H]1CN(C)C(=O)CCN(C)C | nt | nt | nt | -5.6 | nt | nt
CC(C)OC(=O)CSc1nnc(-c2ccc(Cl)cc2Cl)o1 | -19.8 | -0.1 | -7.7 | -5.0 | 75.0* | -27.7
CC(C)Nc1ccc(C(CC(N)=O)NC(=O)Cc2ccc(Cl)cc2)cc1[N+](=O)[O-] (centres undefined) | -26.5 | 41.0* | -12.3 | -10.0 | 7.4 | 5.2
Cc1ccc(OCC(=O)N/N=C/c2ccc([N+](=O)[O-])o2)cc1 | 66.3* | 14.9 | 21.3 | nt | 21.8 | 6.3
O=C(/C=C/c1ccccc1)NC(NC(=S)Nc1cc(Cl)ccc1Cl)C(Cl)(Cl)Cl (centres undefined) | 75.1* | 3.0 | -13.8 | -9.0 | 2.9 | 18.2
Cn1nnc(-c2ccc(OCc3ccccc3F)cc2)n1 | 1.5 | -10.2 | -3.0 | -5.7 | 56.3* | 4.4
CC1(C(=O)Nc2ccc3c(c2)OCCO3)CN(S(C)(=O)=O)CC(=O)N1CCCN1CCOCC1 (centres undefined) | nt | nt | nt | -8.6 | nt | nt
CC(Nc1nc(-c2ccccc2)nc2ccccc12)c1ccccc1 (centres undefined) | 25.4 | ? | -6.7 | -6.5 | 10.5 | 12.8
COc1ccc(C=CC(=O)c2c(N)n(C)c(=O)n(C)c2=O)cc1 | nt | nt | nt | -12.7 | nt | nt
